One may read the half-life as the time in which the quantity being followed falls by half.

The source of these data is ChEMBL document CHEMBL1130099, “Stabilized analogs of thymopentin. 2. 1,2- and 3,4-ketomethylene pseudopeptides” (J Med Chem, 1997).

Series [1] concerns CCRF-CEM. The series is described as follows: Binding efficacy expressed as counts remaining after competition was subtracted from total of Thymopentin and divided by the counts reduced by authentic Thymopentin. Format: functional, Homo sapiens. The method, boiled down: (§1)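 CEM cells at 5×10^6 cells/0.1 mL binding buffer, given unlabeled peptide over 10^-6 to 10^-3 M plus radiolabeled thymopentin (548 000 cpm), 30 min at 25 °C. Diluted with ice-cold buffer, washed twice by centrifugation, bound counts by scintillation. Efficacy = (total thymopentin binding − counts after competition)/(reduction by authentic thymopentin); mean ± SEM over repeated trials.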

For series [2], the system named is CCRF-CEM. The series is described as follows: Ability to bound CEM cell measured as competition for displacement of radiolabeled Thymopentin from the receptor. The format is functional, Homo sapiens. The method, boiled down: as §1
The species named for another series is Mus musculus. Put plainly: The plasma half life of compound was determined on heparin prepared by mouse plasma; Not degraded. Format: ADME. The method, boiled down: (§2)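 Half-life in heparinized mouse plasma: peptide incubated for variable times, then parent decrease and degradation products resolved and quantified by HPLC absorbance.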
The nature of series [3]: The plasma half life of compound was determined on heparin prepared by human plasma; Not degraded. The following applies: in vivo.
The nature of series [4]: The plasma half life of compound was determined on heparin prepared by human plasma.
A short description of series [5]: The plasma half life of compound was determined on EDTA prepared by mouse plasma. Format: ADME. A digest of the protocol: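 Peptide incubated in EDTA-treated mouse plasma for variable times. Loss of parent and appearance of degradation products quantified by HPLC with absorbance detection; half-life in min.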
Series [6] in a line: The plasma half life of compound was determined on heparin prepared by mouse plasma. The format is ADME. A digest of the protocol:
as §2

Each structure is given as a SMILES string.

Take `CC(C)[C@H](CC(=O)[C@H](CC(=O)O)NC(=O)[C@@H]1CCCN1C(=O)[C@H](N)CCCN=C(N)N)C(=O)N[C@@H](Cc1ccccc1)C(=O)O`: the Binding with CCRF-CEM [1] is recorded as 72%. The compound further registered a Binding competition in the series with CCRF-CEM [2] of 1686 mean counts.
The like results for `CCCC[C@H](CC(=O)[C@@H](N)CCCN=C(N)N)C(=O)N[C@@H](CC(=O)O)C(=O)N[C@@H](C(=O)N[C@@H](Cc1ccccc1)C(=O)O)C(C)C` were, in that order, 71% and 1713 mean counts.
On to `CC(C)[C@H](CC(=O)[C@H](CC(=O)O)NC(=O)[C@H](CCCCN)N(C)C(=O)[C@@H](N)CCCN=C(N)N)C(=O)N[C@@H](Cc1ccccc1)C(=O)O`, for which the T1/2 entry (in the series listed under Mus musculus; in series [3]) was “Not degraded” throughout. The compound further had a Binding in the series on CCRF-CEM [1] of 13%. This compound showed a Binding competition in the series with CCRF-CEM [2] of 2820 mean counts.
The compound `CC(C)[C@H](CC(=O)[C@H](CC(=O)O)NC(=O)[C@@H]1CCCN1C(=O)[C@H](N)CCCN=C(N)N)C(=O)N[C@@H](Cc1ccccc1)C(N)=O` returned a Binding in the series with CCRF-CEM [1] of 20%. Besides, the Binding competition in the series on CCRF-CEM [2] was 2692 mean counts.
In turn, `CCCC[C@H](CC(=O)[C@@H](N)CCCN=C(N)N)C(=O)N[C@@H](CC(=O)O)C(=O)N[C@H](C(=O)N[C@@H](Cc1ccccc1)C(=O)O)C(C)C` (stereo in doubt; 2a-A) showed a Binding with CCRF-CEM [1] of 44%. The compound also displayed a Binding competition with CCRF-CEM [2] of 2222 mean counts. The same compound returned a half-life in series [4] of 12.5 min.
In the series on CCRF-CEM [1], `CCCC[C@H](CC(=O)[C@@H](N)CCCN=C(N)N)C(=O)N[C@@H](CC(=O)O)C(=O)N[C@H](C(=O)N[C@@H](Cc1ccccc1)C(=O)O)C(C)C` (stereo in doubt; 2a-B) yielded a Binding of 47%. The Binding competition in the series on CCRF-CEM [2] amounted to 2176 mean counts.
`CCCC[C@H](CC(=O)[C@@H](N)CCCN=C(N)N)C(=O)N[C@@H](CC(=O)O)C(=O)N[C@H](C(=O)N[C@@H](Cc1ccccc1)C(=O)O)C(C)C` (stereo in doubt; 2a-C) returned a Binding with CCRF-CEM [1] of 20%. In the series on CCRF-CEM [2], this compound had a Binding competition of 2687 mean counts.
Take `CCCC[C@H](CC(=O)[C@@H](N)CCCN=C(N)N)C(=O)N[C@@H](CC(=O)O)C(=O)N[C@H](C(=O)N[C@@H](Cc1ccccc1)C(=O)O)C(C)C` (stereo in doubt; 2a-D): the Binding with CCRF-CEM [1] is listed as 39%. The compound further gave a Binding competition in the series with CCRF-CEM [2] of 2333 mean counts.
In the series with CCRF-CEM [2], `CCCC[C@H](CC(=O)[C@@H](N)CCCN=C(N)N)C(=O)N[C@@H](CC(=O)O)C(=O)N[C@H](C(=O)N[C@@H](Cc1ccccc1)C(N)=O)C(C)C` (stereo in doubt; 2b-A) gave a Binding competition of 3627 mean counts.
As for `CCCC[C@H](CC(=O)[C@@H](N)CCCN=C(N)N)C(=O)N[C@@H](CC(=O)O)C(=O)N[C@H](C(=O)N[C@@H](Cc1ccccc1)C(N)=O)C(C)C` (stereo in doubt; 2b-B), in the series on CCRF-CEM [1], the Binding amounted to 0%. Besides, in the series with CCRF-CEM [2], the Binding competition is on record as 3648 mean counts.
With `CC(C)[C@H](CC(=O)[C@H](CC(=O)O)NC(=O)[C@H](CCCCN)NC(=O)[C@@H](N)CCCN=C(N)N)C(=O)N[C@@H](Cc1ccccc1)C(=O)O` (stereo in doubt; 3a-A), the half-life stood at 5.8 min in series [5], 2.4 min in series [6] and 2.7 min in series [4]. Further, the Binding in the series on CCRF-CEM [1] is on record as 115%. The same compound registered a Binding competition in the series on CCRF-CEM [2] of 844 mean counts.
Compound `CC(C)[C@H](CC(=O)[C@H](CC(=O)O)NC(=O)[C@H](CCCCN)NC(=O)[C@@H](N)CCCN=C(N)N)C(=O)N[C@@H](Cc1ccccc1)C(=O)O` (stereo in doubt; 3a-B) had a Binding with CCRF-CEM [1] of 103%. Further, in the series on CCRF-CEM [2], the Binding competition is given as 1091 mean counts.
For `CCCC[C@H](NC(=O)[C@@H](N)CCCN=C(N)N)C(=O)N[C@@H](CC(=O)O)C(=O)C[C@H](C(=O)N[C@@H](Cc1ccccc1)C(=O)O)C(C)C` (stereo in doubt; 3b-A), in that order: 96% and 1232 mean counts.
For `CCCC[C@H](NC(=O)[C@@H](N)CCCN=C(N)N)C(=O)N[C@@H](CC(=O)O)C(=O)C[C@H](C(=O)N[C@@H](Cc1ccccc1)C(=O)O)C(C)C` (stereo in doubt; 3b-B), in that order: 85% and 1447 mean counts.
The like results for `C[C@H](CC(=O)[C@H](CC(=O)O)NC(=O)[C@H](CCCCN)NC(=O)[C@@H](N)CCCN=C(N)N)C(=O)N[C@@H](Cc1ccccc1)C(=O)O` (stereo in doubt; 3e-A) were, in that order, 47% and 2172 mean counts.
For the compound `C[C@H](CC(=O)[C@H](CC(=O)O)NC(=O)[C@H](CCCCN)NC(=O)[C@@H](N)CCCN=C(N)N)C(=O)N[C@@H](Cc1ccccc1)C(=O)O` (stereo in doubt; 3e-B), the Binding in the series on CCRF-CEM [1] was 24%. In the series with CCRF-CEM [2], this compound gave a Binding competition of 2606 mean counts.
